{"source": "paper PMC9512414", "about": "(International Journal of Nanomedicine, 2022)", "molecules": {"B1": {"name": "Daclizumab: FDA-approved drug, CD25 inhibitor (antibody, chains of the INN, looked up, V domains shown)", "VH": "QVQLVQSGAEVKKPGSSVKVSCKASGYTFTSYRMHWVRQAPGQGLEWIGYINPSTGYTEYNQKFKDKATITADESTNTAYMELSSLRSEDTAVYYCARGGGVFDYWGQGTLVTVSS", "VL": "DIQMTQSPSTLSASVGDRVTITCSASSSISYMHWYQQKPGKAPKLLIYTTSNLASGVPARFSGSGSGTEFTLTISSLQPDDFATYYCHQRSTYPLTFGQGTKVEVK"}}, "system": "lung tumor", "assay": "18F-FDG PET imaging of Kras metastatic lung cancer patients", "type": "in vivo", "conditions": "Kras metastatic patients (Stage IV), in relation to control groups", "in_short": "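Patients had 18F-FDG PET/CT at baseline before combined test treatment, after three treatment cycles (interim), and after treatment ended (late). Each patient had at least two scans. Images were reconstructed by ordered subset expectation maximization with six iterations and 12 subsets.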", "data": [{"molecule": "B1", "values": [{"measurement": "tumor burden by comparative 18F-FDG PET imaging", "value": "lower tumor burden"}]}]}
